# ChEMBL document CHEMBL3864163, “I. Discovery of a novel series of CXCR3 antagonists. Multiparametric optimization of N,N-disubstituted benzylamines” (Bioorg Med Chem Lett, 2016)
# What was measured:
# [1] = biological target: T1, C-X-C chemokine receptor type 3 (Homo sapiens, UniProt P49682); assay: Displacement of [125I]-CXCL10 from human recombinant CXCR3 transfected in Flp-In-CHO cell membranes after 60 mins by gamma counting method
# T1 sequence (P49682 whole entry): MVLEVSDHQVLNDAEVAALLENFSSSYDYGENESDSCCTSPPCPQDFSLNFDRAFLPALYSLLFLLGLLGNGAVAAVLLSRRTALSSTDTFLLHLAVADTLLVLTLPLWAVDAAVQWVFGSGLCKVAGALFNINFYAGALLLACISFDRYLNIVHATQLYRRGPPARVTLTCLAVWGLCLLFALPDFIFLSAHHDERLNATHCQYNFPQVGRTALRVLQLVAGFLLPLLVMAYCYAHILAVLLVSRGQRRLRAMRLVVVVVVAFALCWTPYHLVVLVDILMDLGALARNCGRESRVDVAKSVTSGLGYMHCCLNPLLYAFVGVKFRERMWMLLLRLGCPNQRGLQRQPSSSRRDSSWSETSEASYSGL
# [2] = Metabolic stability in mouse liver microsomes assessed as parent compound remaining in presence of NADPH by LC-MS/MS method; format: ADME
# In short: (§1)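 Compound incubated with liver microsomes (human or mouse) plus NADPH at 37 °C. Loss of parent was followed by LC-MS-MS and reported as percent. Stability bands: low <40%, medium 40–60%, high >60%.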
# [3] = Metabolic stability in human liver microsomes assessed as parent compound remaining in presence of NADPH by LC-MS/MS method; format: ADME; in short: as §1
# [4] = Intrinsic clearance in human hepatocytes assessed per 10^6 cells at 5 uM; format: ADME, cell-based, Hepatocyte
# [5] = Apparent permeability across human Caco2 cells after 2 hrs by LC-MS method; format: ADME, cell-based; conditions: Caco-2
# In short: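 Caco-2 monolayers checked for integrity, then dosed alongside high- and low-permeability controls. Apical and basal samples taken at 2 h. Four transport conditions: A-B at pH 6.5/7.4 (0% or 0.5% BSA apical, 5% BSA basal), and A-B and B-A at pH 7.4/7.4 (0.5% BSA both sides). Compound quantified by LC/MS. Rapid transport defined as Papp >20 nm/s.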
# [6] = biological target: T2, Muscarinic acetylcholine receptor M2 (Homo sapiens) (UniProt P08172); assay: Displacement of [3H]AF-DX384 from recombinant human muscarinic M2 receptor expressed in CHO cells at 10 uM after 60 mins by scintillation counting method relative to control; format: cell-based
# T2 sequence (whole entry): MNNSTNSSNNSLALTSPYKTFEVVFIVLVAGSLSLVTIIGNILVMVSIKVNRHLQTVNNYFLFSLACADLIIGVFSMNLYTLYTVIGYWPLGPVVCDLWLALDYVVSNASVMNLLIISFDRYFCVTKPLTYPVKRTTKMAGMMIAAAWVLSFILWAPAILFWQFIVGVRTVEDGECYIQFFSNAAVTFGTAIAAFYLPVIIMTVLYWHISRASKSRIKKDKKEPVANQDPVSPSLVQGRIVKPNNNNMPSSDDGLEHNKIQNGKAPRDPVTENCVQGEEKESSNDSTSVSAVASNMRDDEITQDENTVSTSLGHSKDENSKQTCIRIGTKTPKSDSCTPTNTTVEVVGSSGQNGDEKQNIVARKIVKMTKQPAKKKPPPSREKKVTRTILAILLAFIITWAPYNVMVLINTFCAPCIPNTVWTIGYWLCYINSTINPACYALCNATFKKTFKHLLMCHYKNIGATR
# [7] = Absolute oral bioavailability in Balb/c mouse at 10 mg/kg; format: ADME, organism-based; conditions: in vivo
# In short: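 Male Balb/c mice dosed once orally at 10 mg/kg and once intravenously at 3 mg/kg. Either 4 animals per route were profiled individually, or sparse sampling used 24 mice with 3 per time point for mean profiles. Absolute oral bioavailability was derived from the two routes.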
Compound,IC50 [1] [nM],Stability [2] [%],Stability [3] [%],CLH [4] [mL/h],Papp at 2 h [5] [×10⁻⁶ cm/s],inhibition [6] [%],bioavailability [7] [%]
Cc1cc(CN(C)C(C)c2ccc3c(c2)CCO3)ccc1OCCN1C(=O)CCC1=O (stereo unspecified),230,19,29,–,–,–,–
COc1cc(CN(C[C@H]2CC[C@H](C(=O)O)CC2)[C@H]2CCc3c2ccc(Cl)c3Cl)ccc1OCCN1C(=O)CCC1=O,–,81,75,0.083,5.7,0,–
COc1cc(CN(C[C@H]2CC[C@H](C(=O)O)CC2)[C@H]2CCc3cc(Cl)ccc32)ccc1CCCN1C(=O)CCC1=O,1000,24,36,–,16.5,–,–
COc1cc(CN(CC23CCC(C(=O)O)(CC2)CC3)C(C)c2ccc3c(c2)CCO3)ccc1OCCN1C(=O)CCC1=O (stereo unspecified),225,79,71,–,6.56,–,–
CC(c1ccc2c(c1)CCO2)N(Cc1ccc(OCCN2C(=O)CCC2=O)c(Cl)c1)C[C@H]1CC[C@H](C(=O)O)CC1 (stereo partly specified),–,92,56,–,3.95,98,–
COc1cc(CN(C[C@H]2CC[C@H](C(=O)O)CC2)[C@H]2CCc3cc(Cl)ccc32)ccc1SCCN1C(=O)CCC1=O,–,3,15,–,7.24,–,–
COc1cc(CN(C)C(C)c2ccc3c(c2)CCO3)ccc1OCCN1C(=O)CNC1=O (stereo unspecified),240,55,60,–,–,–,–
COc1cc(CN(C[C@H]2CC[C@H](C(=O)O)CC2)C(C)c2ccc3c(c2)CCO3)ccc1OCCN1C(=O)CCC1=O (stereo partly specified),–,92,98,–,0.98,54,17.3
COc1cc(CN(Cc2ccc(C(=O)O)cc2)C(C)c2ccc3c(c2)CCO3)ccc1OCCN1C(=O)CCC1=O (stereo unspecified),120,63,61,–,–,–,9
COc1cc(CN(Cc2ccc(-c3nnn[nH]3)cc2)C(C)c2ccc3c(c2)CCO3)ccc1OCCN1C(=O)CCC1=O (stereo unspecified),126,77,51,–,0.2,–,–
COc1cc(CN(Cc2ccc(F)cc2)C(C)c2ccc3c(c2)CCO3)ccc1OCCN1C(=O)CCC1=O (stereo unspecified),97,19,24,–,–,–,–
COc1cc(CN(Cc2ccc(/C=C/C(=O)O)cc2)C(C)c2ccc3c(c2)CCO3)ccc1OCCN1C(=O)CCC1=O (stereo unspecified),138,87,84,–,1.34,–,–
COc1cc(CN(C[C@H]2CC[C@H](C(=O)O)CC2)[C@@H]2CCc3cc(Cl)ccc32)ccc1OCCN1C(=O)CCC1=O,–,55,54,–,6.62,–,–
COc1cc(CN(C)C(C)c2ccc3c(c2)CCO3)ccc1NCCN1C(=O)CCC1=O (stereo unspecified),443,–,–,–,–,–,–
COc1cc(CN(Cc2ccc(C(=O)O)cc2)C(c2ccc3c(c2)CCO3)C2CCCC2)ccc1OCCN1C(=O)CCC1=O (stereo unspecified),4200,–,52,–,–,–,–
CCC(c1ccc2c(c1)CCO2)N(Cc1ccc(C(=O)O)cc1)Cc1ccc(OCCN2C(=O)CCC2=O)c(OC)c1 (stereo unspecified),160,78,60,–,1.46,–,–
COc1cc(CN(Cc2ccc(C(=O)O)cc2)[C@H](C)c2ccc(Cl)cc2)ccc1OCCN1C(=O)CCC1=O,345,100,98,–,3.7,–,–
COc1cc(CN(CCCC(=O)O)C(c2ccc3c(c2)CCO3)C2CCCC2)ccc1OCCN1C(=O)CCC1=O (stereo unspecified),382,94,92,–,3.21,–,–
COc1cc(CN(Cc2ccc3c(c2)CCO3)C(C)c2ccc3c(c2)CCO3)ccc1OCCN1C(=O)CCC1=O (stereo unspecified),340,24,28,–,–,–,–
COc1cc(CN(C)C(C)c2ccc3c(c2)CCO3)ccc1OCCN1C(=O)CN(C)C1=O (stereo unspecified),202,26,28,–,–,–,–
CC(c1ccc2c(c1)CCO2)N(C)Cc1ccc(OCCN2C(=O)CCC2=O)c(Cl)c1 (stereo unspecified),187,17,14,–,–,–,–
COc1cc(CN(C[C@H]2CC[C@H](C(=O)OC)CC2)[C@H]2CCc3cc(Cl)ccc32)ccc1OCCN1C(=O)CCC1=O,840,–,–,–,–,–,–
COc1cc(CN(C)C(C)c2ccc3c(c2)CCO3)ccc1OCCN1C(=O)CSC1=O (stereo unspecified),120,7,4,–,–,–,–

# Continued, values first:
IC50 [1] [nM],Stability [2] [%],Stability [3] [%],CLH [4] [mL/h],Papp at 2 h [5] [×10⁻⁶ cm/s],inhibition [6] [%],bioavailability [7] [%],Compound
790,–,–,–,–,–,–,COc1cc(CN(C)[C@H](C)c2ccc3c(c2)CCO3)ccc1OCCN1C(=O)CCC1=O
110,8,9,–,–,–,–,CCCC(c1ccc2c(c1)CCO2)N(C)Cc1ccc(OCCN2C(=O)CCC2=O)c(OC)c1 (stereo unspecified)
290,67,61,–,–,–,–,COc1cc(CNCc2ccc3c(c2)CCO3)ccc1OCCN1C(=O)CCC1=O
110,5,5,–,–,–,–,CCC(c1ccc2c(c1)CCO2)N(CC)Cc1ccc(OCCN2C(=O)CCC2=O)c(OC)c1 (stereo unspecified)
607,62,61,–,–,–,–,COc1cc(CNC(C)c2ccc3c(c2)CCO3)ccc1OCCN1C(=O)CCC1=O (stereo unspecified)
190,29,19,–,–,–,–,COc1cc(CN(Cc2cccnc2)C(C)c2ccc3c(c2)CCO3)ccc1OCCN1C(=O)CCC1=O (stereo unspecified)
1200,–,–,–,–,–,–,CCCC(NCc1ccc(OCCN2C(=O)CCC2=O)c(OC)c1)c1ccc2c(c1)CCO2 (stereo unspecified)
55,9,2,–,–,–,–,COc1cc(CN(CC(C)C)C(C)c2ccc3c(c2)CCO3)ccc1OCCN1C(=O)CCC1=O (stereo unspecified)
330,–,–,–,–,–,–,COc1cc(CN(C)C(CC(C)C)c2ccc3c(c2)CCO3)ccc1OCCN1C(=O)CCC1=O (stereo unspecified)
70,11,7,–,–,–,–,COc1cc(CN(Cc2ccc3c(c2)CCO3)CC(C)C)ccc1OCCN1C(=O)CCC1=O
1800,–,–,–,–,–,–,COc1cc(CNC(CC(C)C)c2ccc3c(c2)CCO3)ccc1OCCN1C(=O)CCC1=O (stereo unspecified)
77,0,2,–,–,–,–,COc1cc(CN(CC(C)O)C(C)c2ccc3c(c2)CCO3)ccc1OCCN1C(=O)CCC1=O (stereo unspecified)
52,27,35,–,–,–,–,COc1cc(CN(CC2CCCCC2)C(C)c2ccc3c(c2)CCO3)ccc1OCCN1C(=O)CCC1=O (stereo unspecified)
2200,13,48,–,–,–,–,COc1cc(CN(CCN)C(C)c2ccc3c(c2)CCO3)ccc1OCCN1C(=O)CCC1=O (stereo unspecified)
210,95,100,–,–,–,2,COc1cc(CN(CCCC(=O)O)C(C)c2ccc3c(c2)CCO3)ccc1OCCN1C(=O)CCC1=O (stereo unspecified)
38,19,19,–,–,–,–,CCC(c1ccc2c(c1)CCO2)N(Cc1ccc(OCCN2C(=O)CCC2=O)c(OC)c1)CC(C)C (stereo unspecified)
780,–,–,–,–,–,–,COc1cc(CNC(C)(C)c2ccc3c(c2)CCO3)ccc1OCCN1C(=O)CCC1=O
154,–,–,–,–,–,–,COc1cc(CN(C)[C@@H](C)c2ccc3c(c2)CCO3)ccc1OCCN1C(=O)CCC1=O
3260,–,–,–,–,–,–,COc1cc(CNC(c2ccc3c(c2)CCO3)C2CCCC2)ccc1OCCN1C(=O)CCC1=O (stereo unspecified)
202,0,2,–,–,–,–,COc1cc(CN(CC(C)=O)C(C)c2ccc3c(c2)CCO3)ccc1OCCN1C(=O)CCC1=O (stereo unspecified)
1060,–,–,–,–,–,–,CCC(NCc1ccc(OCCN2C(=O)CCC2=O)c(OC)c1)c1ccc2c(c1)CCO2 (stereo unspecified)
82,4,3,–,–,–,–,COc1cc(CN(CCO)C(C)c2ccc3c(c2)CCO3)ccc1OCCN1C(=O)CCC1=O (stereo unspecified)
130,42,41,–,–,–,–,COc1cc(CN(Cc2ccncc2)C(C)c2ccc3c(c2)CCO3)ccc1OCCN1C(=O)CCC1=O (stereo unspecified)
